Laboratory results as given in ChEMBL document CHEMBL4028917, “(+)-Methyl (1R,2S)-2-{[4-(4-Chlorophenyl)-4-hydroxypiperidin-1-yl]methyl}-1-phenylcyclopropanecarboxylate [(+)-MR200] Derivatives as Potent and Selective Sigma Receptor Ligands: Stereochemistry and Pharmacological Properties” (J Med Chem, 2018).
pKi: −log10 of the molar value. In brackets after ≈: the same amount, converted by molar mass. Activity calls are given as the source filed them. The calls are words filed in the database; no cut-off is given here.

Columns and labels:
[1] = target: Sigma non-opioid intracellular receptor 1 (Cavia porcellus, UniProt Q60492); test: Displacement of [3H]-(+)-pentazocine from sigma1 receptor in guinea pig brain membrane after 150 mins by liquid scintillation counting method; assay type: cell membranes
[2] = Displacement of [3H]-(+)-DTG from sigma2 receptor in guinea pig brain membrane after 120 mins by liquid scintillation counting method; assay type: cell membranes, Cavia porcellus
Cavia porcellus = species: Cavia porcellus; test: Selectivity index, ratio of Ki for sigma2 receptor in guinea pig brain membrane […]; assay type: cell membranes
Mus musculus [3] = test: (§1) Antinociceptive activity in CD1 mouse model of mechanical nociception assessed as increase in morphine-induced struggle response latency at 16 to 32 mg/kg, sc administered 30 mins before behavioral evaluation by paw pressure test; assay type: functional, organism-based
Summary of the method: (§2)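 Female CD1 mice (25–30 g) in the paw pressure test. A 450 g blunt cone was pressed on the dorsal hindpaw until a struggle response, and latency (s) was recorded. Each hindpaw was tested twice, alternately, 1 min apart. Morphine (4 mg/kg) or HPMC vehicle was given s.c. 30 min before testing. Test drugs were given s.c. in HPMC 5 min before morphine. Mean ± SEM, 6–8 animals; one-way ANOVA with Bonferroni.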

Mus musculus [4] = test: Antinociceptive activity in sc dosed CD1 mouse model of mechanical nociception assessed as increase in morphine-induced struggle response latency administered 30 mins before behavioral evaluation by paw pressure test; assay type: functional, organism-based; summary of the method: as §2
Mus musculus [5] = test: Antinociceptive activity in CD1 mouse model of mechanical nociception assessed as effect on struggle response latency at 32 mg/kg, sc administered 30 mins before behavioral evaluation by paw pressure test; assay type: functional, organism-based; summary of the method: as §2
Mus musculus [6] = test: as §1, with “at” for “at 16 to”, “evaluation co-treated with 32 mg/kg, sc prototypical sigma1 receptor agonist PRE-084 administered 5 min before injection of morphine” for “evaluation”; assay type: functional, organism-based; summary of the method: as §2
Plasma [7] = test: Enzymatic stability of the compound in rat plasma assessed observed rate constant; assay type: ADME, cell-free
Summary of the method: (§3)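 Hydrolysis was followed at 37 °C in rat, mouse or human plasma. Half-life (h) and observed rate constant (h⁻¹) were derived; means ± SD of three experiments.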

[8] = Aqueous solubility of the compound; assay type: physicochemical
Summary of the method: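 Water solubility (mg/mL) was measured experimentally; mean ± SD of three experiments.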

[9] = Chemical stability of the compound at pH 1.3 assessed as half life; assay type: physicochemical; conditions: buffer
Summary of the method: (§4)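 Chemical stability was tested in vitro at 37 °C in aqueous buffer at pH 1.3 (non-enzymatic simulated gastric fluid) or pH 7.4. Half-life and k_obs were reported; means ± SD of three experiments.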

[10] = Chemical stability of the compound at pH 7.4 assessed as half life; assay type: physicochemical; conditions: buffer; summary of the method: as §4
[11] = Chemical stability at pH 1.3 assessed as observed rate constant; assay type: physicochemical; conditions: buffer; summary of the method: as §4
[12] = Chemical stability at pH 7.4 assessed as observed rate constant; assay type: physicochemical; conditions: buffer; summary of the method: as §4
[13] = Enzymatic stability of the compound in rat plasma assessed as half life; assay type: ADME, cell-free; summary of the method: as §3
[14] = Enzymatic stability of the compound in mouse plasma assessed as half life; assay type: ADME, cell-free; summary of the method: as §3
Plasma [15] = test: Enzymatic stability of the compound in mouse plasma assessed observed rate constant; assay type: ADME, cell-free; summary of the method: as §3
[16] = Enzymatic stability of the compound in human plasma assessed as half life; assay type: ADME, cell-free; summary of the method: as §3
Plasma [17] = test: Enzymatic stability of the compound in human plasma assessed observed rate constant; assay type: ADME, cell-free; summary of the method: as §3
[18] = target: D(3) dopamine receptor (Rattus norvegicus) (UniProt P19020); test: Binding affinity to dopamine D3 receptor in rat olfactory tubercle by liquid scintillation counting method
Homo sapiens = species: Homo sapiens; test: Binding affinity to dopamine D4.2 receptor (unknown origin) by liquid scintillation counting method
[19] = target: 5-hydroxytryptamine receptor 2A (Rattus norvegicus) (UniProt P14842); test: Binding affinity to 5-HT2A receptor in rat cortex by liquid scintillation counting method
[20] = target: T1, 5-hydroxytryptamine receptor 3A (Rattus norvegicus) (UniProt P35563); test: Binding affinity to 5-HT3 receptor in rat cortex by liquid scintillation counting method
T1 sequence (whole entry): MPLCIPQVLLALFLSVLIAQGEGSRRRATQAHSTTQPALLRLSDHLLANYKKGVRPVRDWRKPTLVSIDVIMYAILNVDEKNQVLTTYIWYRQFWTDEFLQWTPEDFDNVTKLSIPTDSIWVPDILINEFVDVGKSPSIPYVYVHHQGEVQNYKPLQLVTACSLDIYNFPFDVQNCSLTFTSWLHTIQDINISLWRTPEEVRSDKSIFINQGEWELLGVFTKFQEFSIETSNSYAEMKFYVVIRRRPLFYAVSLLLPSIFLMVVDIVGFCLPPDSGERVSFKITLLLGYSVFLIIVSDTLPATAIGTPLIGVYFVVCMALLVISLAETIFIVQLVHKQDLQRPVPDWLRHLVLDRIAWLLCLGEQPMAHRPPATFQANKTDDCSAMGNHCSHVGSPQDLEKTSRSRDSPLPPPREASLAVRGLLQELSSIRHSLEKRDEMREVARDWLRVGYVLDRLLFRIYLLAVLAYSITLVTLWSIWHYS

[21] = target: Adrenergic receptor alpha-1 (Rattus norvegicus) (UniProt P15823+P23944+P43140); test: Binding affinity to adrenergic alpha1 receptor in rat cortex by liquid scintillation counting method
Mus musculus [22] = test: Reversal of 8 mg/kg, sc BD-1063-induced potentiation of morphine-induced antinociceptive activity in CD1 mouse model of mechanical nociception by measuring struggle response latency at 32 mg/kg, sc administered 30 mins before behavioral evaluation by paw pressure test; assay type: functional, organism-based; summary of the method: as §2
D(1A) dopamine receptor = D(1A) dopamine receptor (Rattus norvegicus, UniProt P18901); test: Binding affinity to dopamine D1 receptor in rat striatum by liquid scintillation counting method
D(2) dopamine receptor = D(2) dopamine receptor (Rattus norvegicus, UniProt P61169); test: Displacement of [3H]-spiperone from dopamine D2 receptor in rat strriatum after 15 mins by liquid scintillation counting method
Mus musculus [23] = test: Antinociceptive activity in CD1 mouse model of mechanical nociception assessed as effect on struggle response latency at 8 mg/kg, sc administered 30 mins before behavioral evaluation by paw pressure test; assay type: functional, organism-based; summary of the method: as §2
Mus musculus [24] = test: Antinociceptive activity in CD1 mouse model of mechanical nociception assessed as effect on struggle response latency at 16 to 32 mg/kg, sc administered 30 mins before behavioral evaluation by paw pressure test; assay type: functional, organism-based; summary of the method: as §2
Mus musculus [25] = test: Antinociceptive activity in CD1 mouse model of mechanical nociception assessed as effect on struggle response latency at 4 mg/kg, sc administered 30 mins before behavioral evaluation by paw pressure test; assay type: functional, organism-based
Summary of the method: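 Female CD1 mice (25–30 g). Paw pressure test: a blunt cone applied 450 g to the dorsal hindpaw until a struggle response; latency (s) recorded. Each hindpaw was tested twice, alternately, at 1 min intervals. Morphine or HPMC vehicle was given s.c. 30 min before testing. Values are the mean ± SEM of both hindpaws from 6–8 animals; one-way ANOVA with Bonferroni test.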

Mus musculus [26] = test: Antinociceptive activity in CD1 mouse model of mechanical nociception assessed as increase in morphine-induced struggle response latency at 12 to 16 mg/kg, sc administered 30 mins before behavioral evaluation by paw pressure test; assay type: functional, organism-based; summary of the method: as §2

Chain of D(2) dopamine receptor (P61169 whole entry): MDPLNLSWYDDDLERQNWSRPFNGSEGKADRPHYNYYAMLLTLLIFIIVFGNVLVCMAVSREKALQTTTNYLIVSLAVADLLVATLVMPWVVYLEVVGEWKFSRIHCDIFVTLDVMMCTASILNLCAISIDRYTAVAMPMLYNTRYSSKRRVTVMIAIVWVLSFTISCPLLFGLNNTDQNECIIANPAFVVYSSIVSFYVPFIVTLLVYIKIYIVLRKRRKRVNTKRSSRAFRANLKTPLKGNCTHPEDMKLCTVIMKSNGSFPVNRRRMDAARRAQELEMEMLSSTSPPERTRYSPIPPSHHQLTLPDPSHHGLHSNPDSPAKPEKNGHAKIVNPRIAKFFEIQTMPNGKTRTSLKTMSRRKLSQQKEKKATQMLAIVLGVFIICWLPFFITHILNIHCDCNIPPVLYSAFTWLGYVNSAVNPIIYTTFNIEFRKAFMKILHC
Chain of D(1A) dopamine receptor (P18901 whole entry): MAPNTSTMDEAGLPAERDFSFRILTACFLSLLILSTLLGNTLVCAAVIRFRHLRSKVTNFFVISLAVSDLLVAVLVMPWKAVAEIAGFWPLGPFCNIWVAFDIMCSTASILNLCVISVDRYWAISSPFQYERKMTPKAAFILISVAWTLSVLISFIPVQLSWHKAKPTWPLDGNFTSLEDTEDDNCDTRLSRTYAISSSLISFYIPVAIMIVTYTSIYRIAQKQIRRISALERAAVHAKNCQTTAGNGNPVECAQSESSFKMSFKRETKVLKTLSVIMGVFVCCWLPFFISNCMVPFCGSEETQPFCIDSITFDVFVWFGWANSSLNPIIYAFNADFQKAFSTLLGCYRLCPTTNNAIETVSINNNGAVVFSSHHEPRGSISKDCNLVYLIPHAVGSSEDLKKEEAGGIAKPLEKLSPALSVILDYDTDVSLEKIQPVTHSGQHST
Chain of Sigma non-opioid intracellular receptor 1 (Q60492 whole entry): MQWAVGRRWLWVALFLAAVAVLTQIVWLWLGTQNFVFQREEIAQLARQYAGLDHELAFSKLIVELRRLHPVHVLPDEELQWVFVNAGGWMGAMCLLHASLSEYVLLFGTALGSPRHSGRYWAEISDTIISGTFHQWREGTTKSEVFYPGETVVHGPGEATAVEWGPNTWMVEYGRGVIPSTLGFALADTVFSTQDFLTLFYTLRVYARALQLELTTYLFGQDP
Chain of D(3) dopamine receptor (Rattus norvegicus) (P19020 whole entry): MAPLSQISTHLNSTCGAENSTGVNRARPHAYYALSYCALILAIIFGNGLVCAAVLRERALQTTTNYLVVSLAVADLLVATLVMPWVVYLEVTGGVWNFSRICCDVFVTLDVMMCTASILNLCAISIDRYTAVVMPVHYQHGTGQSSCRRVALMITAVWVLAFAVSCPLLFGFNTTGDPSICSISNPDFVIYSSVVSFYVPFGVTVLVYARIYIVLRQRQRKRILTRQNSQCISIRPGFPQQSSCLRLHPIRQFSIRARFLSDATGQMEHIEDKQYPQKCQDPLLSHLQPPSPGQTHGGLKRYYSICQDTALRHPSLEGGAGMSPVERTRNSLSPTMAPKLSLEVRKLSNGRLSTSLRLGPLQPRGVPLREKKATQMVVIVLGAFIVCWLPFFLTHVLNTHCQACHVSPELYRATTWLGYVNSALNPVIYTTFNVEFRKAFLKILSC
Chain of 5-hydroxytryptamine receptor 2A (Rattus norvegicus) (P14842 whole entry): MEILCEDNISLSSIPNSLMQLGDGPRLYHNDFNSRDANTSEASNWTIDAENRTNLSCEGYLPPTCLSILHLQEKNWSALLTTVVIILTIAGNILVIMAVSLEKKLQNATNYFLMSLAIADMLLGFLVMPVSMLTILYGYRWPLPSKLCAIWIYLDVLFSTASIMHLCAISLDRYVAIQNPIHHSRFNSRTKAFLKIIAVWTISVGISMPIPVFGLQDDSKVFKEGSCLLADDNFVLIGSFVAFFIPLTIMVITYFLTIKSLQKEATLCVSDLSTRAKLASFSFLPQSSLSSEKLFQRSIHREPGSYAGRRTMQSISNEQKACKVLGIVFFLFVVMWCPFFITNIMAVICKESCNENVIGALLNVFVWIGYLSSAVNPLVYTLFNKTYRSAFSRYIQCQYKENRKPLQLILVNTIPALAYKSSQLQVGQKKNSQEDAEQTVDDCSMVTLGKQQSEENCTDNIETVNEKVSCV

Structure (SMILES) | pKi [1] | pKi [2] | Ratio Ki (Cavia porcellus) | further results
CC(C)OC(=O)[C@]1(c2ccccc2)C[C@H]1CN1CCC(O)(c2ccc(Cl)cc2)CC1 | 7.37 | 6.67 | 5 | Activity (Mus musculus [3]): Active; Activity (Mus musculus [4]): Dose-dependent effect; Activity (Mus musculus [5]): inactive; Activity (Mus musculus [6]): inactive
CC(C)OC(=O)[C@@]1(c2ccccc2)C[C@@H]1CN1CCC(O)(c2ccc(Cl)cc2)CC1 | 8.15 | 5.74 | > 250 | K (Plasma [7]): 3.26 h⁻¹; solubility [8]: 3100 µg/mL (≈ 7.24 mM); half-life [9]: 83.6 h; half-life [10]: 91 h; K [11]: 0.009 h⁻¹; K [12]: 0.009 h⁻¹; half-life [13]: 0.38 h; half-life [14]: 1.14 h; K (Plasma [15]): 0.51 h⁻¹; half-life [16]: 65.2 h; K (Plasma [17]): 0.01 h⁻¹; Activity (Mus musculus [3]): inactive; Activity [18]: inactive; Activity (Homo sapiens): inactive; Activity [19]: inactive; Activity [20]: inactive; Activity [21]: inactive; Activity (Mus musculus [22]): Active
COC(=O)C1(c2ccccc2)CC1CN1CCC(O)(c2ccc(Cl)cc2)CC1 (racemic) | 7.84 | 7.21 |  | pKi (D(1A) dopamine receptor): < 5.00; pKi (D(2) dopamine receptor): 5.28
CCOC(=O)[C@]1(c2ccccc2)C[C@H]1CN1CCC(O)(c2ccc(Cl)cc2)CC1 | 7.35 | 6.97 | 2.4 | 
COC(=O)[C@]1(c2ccccc2)C[C@H]1CN1CCC(O)(c2ccc(Cl)cc2)CC1 | 7.96 | 7.40 | 3.6 | pKi (D(1A) dopamine receptor): < 5.00; pKi (D(2) dopamine receptor): 5.25
CN1CCN(CCc2ccc(Cl)c(Cl)c2)CC1 |  |  |  | Activity (Mus musculus [23]): Active
CCOC(=O)[C@]1(c2ccccc2)C[C@@H]1CN1CCC(O)(c2ccc(Cl)cc2)CC1 | 8.87 | 7.24 | 42.2 | 
CC(C)OC(=O)[C@]1(c2ccccc2)C[C@@H]1CN1CCC(O)(c2ccc(Cl)cc2)CC1 | 7.70 | 6.68 | 10.5 | Activity (Mus musculus [6]): inactive; Activity (Mus musculus [24]): inactive
CCCOC(=O)[C@@]1(c2ccccc2)C[C@H]1CN1CCC(O)(c2ccc(Cl)cc2)CC1 | 7.48 | 6.54 | 8.8 | 
CCCOC(=O)[C@]1(c2ccccc2)C[C@@H]1CN1CCC(O)(c2ccc(Cl)cc2)CC1 | 7.85 | 6.84 | 10.4 | 
O=C(O)[C@@]1(c2ccccc2)C[C@@H]1CN1CCC(O)(c2ccc(Cl)cc2)CC1 | 6.35 | 6.19 | 1.5 | 
CCCOC(=O)[C@@]1(c2ccccc2)C[C@@H]1CN1CCC(O)(c2ccc(Cl)cc2)CC1 | 7.89 | 6.77 | 13.2 | 
COC(=O)C1(c2ccccc2)CC1CN1CCC(O)(c2ccc(Cl)cc2)CC1 (single isomer, unassigned; (+)) [listing 1 of 2 here] |  |  | 14.5 | 
CCCN1CCC=C(c2cc(-c3ccc(C)cc3)no2)C1 | 8.37 |  |  | 
CCOC(=O)[C@@]1(c2ccccc2)C[C@@H]1CN1CCC(O)(c2ccc(Cl)cc2)CC1 | 7.28 | 5.89 | 25 | 
CCOC(=O)[C@@]1(c2ccccc2)C[C@H]1CN1CCC(O)(c2ccc(Cl)cc2)CC1 | 7.35 | 6.04 | 20.4 | 
COC(=O)C1(c2ccccc2)CC1CN1CCC(O)(c2ccc(Cl)cc2)CC1 (single isomer, unassigned; (-)) | 8.25 | 7.63 |  | pKi (D(1A) dopamine receptor): < 5.00; pKi (D(2) dopamine receptor): 6.42
O=C(CCCN1CCC(O)(c2ccc(Cl)cc2)CC1)c1ccc(F)cc1 [HALOPERIDOL] |  | 7.80 |  | 
COC(=O)C1(c2ccccc2)CC1CN1CCC(O)(c2ccc(Cl)cc2)CC1 (single isomer, unassigned; (+)) [listing 2 of 2 here] | 8.82 | 7.66 |  | pKi (D(1A) dopamine receptor): < 5.00; pKi (D(2) dopamine receptor): 5.49
CN1CC[C@]23c4c5ccc(O)c4O[C@H]2[C@@H](O)C=C[C@H]3[C@H]1C5 |  |  |  | Activity (Mus musculus [25]): inactive
COC(=O)[C@@]1(c2ccccc2)C[C@@H]1CN1CCC(O)(c2ccc(Cl)cc2)CC1 | 6.89 | 6.85 | 1.1 | pKi (D(1A) dopamine receptor): < 5.00; pKi (D(2) dopamine receptor): 5.30
CCCOC(=O)[C@]1(c2ccccc2)C[C@H]1CN1CCC(O)(c2ccc(Cl)cc2)CC1 | 7.92 | 7.14 | 6.1 | 
CC(C)OC(=O)[C@@]1(c2ccccc2)C[C@H]1CN1CCC(O)(c2ccc(Cl)cc2)CC1 | 7.17 | 5.79 | 24.4 | Activity (Mus musculus [3]): Active; Activity (Mus musculus [26]): Active; Activity (Mus musculus [6]): inactive; Activity (Mus musculus [24]): inactive
